Mdm2-MdmX inh: inhibitors of human Mdm2-MdmX association, primary screen, cell-based, luminescence, split luciferase, SaOS-2, uHTS; Protein Mdm4 (Homo sapiens) + E3 ubiquitin-protein ligase Mdm2 (Homo sapiens), …; SaOS-2 split-luciferase Mdm2/MdmX complementation; inhibition, % at 8 µM; actives 3% (n = 330,000);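 active means inhibition of at least 50% at 8 µM in the primary screen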
Target sequence (O15151 whole entry, looked up): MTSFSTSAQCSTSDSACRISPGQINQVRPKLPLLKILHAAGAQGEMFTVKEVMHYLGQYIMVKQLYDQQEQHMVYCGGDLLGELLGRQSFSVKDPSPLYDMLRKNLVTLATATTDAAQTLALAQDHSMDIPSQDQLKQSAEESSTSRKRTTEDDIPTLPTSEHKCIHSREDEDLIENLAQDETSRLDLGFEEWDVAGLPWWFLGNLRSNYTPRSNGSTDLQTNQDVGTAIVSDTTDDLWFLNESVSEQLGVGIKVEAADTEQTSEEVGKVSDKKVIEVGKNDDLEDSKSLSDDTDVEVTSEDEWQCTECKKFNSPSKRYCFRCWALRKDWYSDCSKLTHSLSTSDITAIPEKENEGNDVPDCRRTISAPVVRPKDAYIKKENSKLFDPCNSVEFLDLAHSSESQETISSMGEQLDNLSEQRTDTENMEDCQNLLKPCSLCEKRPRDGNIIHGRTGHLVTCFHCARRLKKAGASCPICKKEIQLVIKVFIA
Target sequence (Q00987 whole entry, looked up): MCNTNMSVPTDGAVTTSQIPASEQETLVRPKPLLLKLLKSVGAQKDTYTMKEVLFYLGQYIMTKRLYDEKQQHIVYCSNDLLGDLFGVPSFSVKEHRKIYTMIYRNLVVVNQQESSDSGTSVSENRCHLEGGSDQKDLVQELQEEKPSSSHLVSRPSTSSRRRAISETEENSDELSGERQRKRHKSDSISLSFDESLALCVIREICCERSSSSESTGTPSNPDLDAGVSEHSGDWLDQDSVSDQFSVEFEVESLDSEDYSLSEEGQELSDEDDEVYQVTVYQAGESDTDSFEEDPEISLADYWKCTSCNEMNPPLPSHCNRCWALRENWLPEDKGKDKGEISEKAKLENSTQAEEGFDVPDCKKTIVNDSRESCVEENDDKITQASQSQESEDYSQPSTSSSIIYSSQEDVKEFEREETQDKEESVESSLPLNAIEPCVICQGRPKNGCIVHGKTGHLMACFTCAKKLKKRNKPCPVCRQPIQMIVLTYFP
CHOP UPR activ: activators of apoptotic CHOP UPR arm, primary screen, cell-based, CHO-CHOP luciferase reporter, luminescence, uHTS; UPR activation; percent of tunicamycin response over DMSO baseline; activation, % at 10 µM; actives 0.34% (n = 330,000);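 active means at 10 µM dose, activation of 40% or more, normalized to positive control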;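 further: 100% = tunicamycin at 10 µg/mL and 0% = DMSO alone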
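Assay system: CHO-CHOP cells, stable luciferase reporter of PERK-eIF2a-CHOP signalling / Buffer or medium: F12 plus 10% serum / Compound dosing: one dose, 10 µM in 0.5% DMSO / Times: 6 h compound treatment, 37 °C / Technique: luciferase luminescence / Read-out: % reporter activation, DMSO baseline versus tunicamycin full activation / Benchmarks: tunicamycin and DMSO controls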
Apaf1 inhib: inhibitors of human Apaf-1 apoptosome, primary screen, biochemical, DEVD-Rh110 fluorescence, uHTS; Apoptotic protease-activating factor 1 (Homo sapiens), O14727; reconstituted apoptosome caspase-3 activity; inhibition, % at 20 µM; actives 0.71% (n = 330,000); active means inhibition of at least 40% at 20 µM;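 further: plate controls were DMSO wells for no effect and DEVD-CHO caspase inhibitor wells for full effect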
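detection = Rh110 fluorescence intensity | test system = biochemical Apaf-1 apoptosome reconstitution | also added = cytochrome c and DEVD-Rh110 substrate | schedule = 30 min plus 50 min, RT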
UBC13 polyUb: UBC13 polyubiquitin chain formation inhibitors, primary screen, biochemical, TR-FRET, uHTS; inhibition, % at 20 µM; actives 0.47% (n = 330,000); Ubiquitin-conjugating enzyme E2 N (Homo sapiens), P61088; AID 485273, 2010; in the data active means inhibition above about 45%, passing the limit was not always enough
UPR XBP1 act: activators of adaptive XBP1 UPR arm, primary screen, cell-based, CHO-XBP1 luciferase reporter, luminescence, uHTS | IRE1-XBP1 UPR activation; percent of tunicamycin response, DMSO as zero | activation, % at 20 µM | actives 0.33% (n = 330,000) | AID 463104, 2010;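 active means versus positive control, 20 µM dose yields 30% or more activation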;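 further: 100% = tunicamycin at 10 µg/mL and 0% = DMSO only wells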
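Material – CHO cell line with stable XBP1 luciferase reporter · Buffer or medium – F12 plus 10% FBS · Compound – single point, 20 µM final compound, 1% DMSO · Schedule – 16-18 h cell attachment at 37 °C, then 6 h compound exposure · Signal – Steady-Glo luminescence read · Benchmarks – high control tunicamycin 10 µg/mL final, low control DMSO vehicle only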
Mdm2-MdmX conf: Mdm2-MdmX complex disruptors, retested hits, confirmation, luminescence, single concentration | shares compounds with Mdm2-MdmX inh | Mdm2-MdmX binding, luminescent assay | inhibition, % at 8 µM | actives 55% (n = 10,000) | AID 489028, 2010; in the data active means inhibition above about 40%
Full FLuc ctr: full-length luciferase signal inhibition, confirmation, counter-screen for Mdm2/MdmX interaction inhibitor project, cell-based, single concentration, SaOS-2 | shares compounds with Mdm2-MdmX inh | SaOS-2 full-length luciferase counterscreen, luminescence | actives 77% (n = 6,200) | inhibition, % at 8 µM | AID 504607, 2011;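 active means mean inhibition at 8 µM reaching about 37%, which flags the compound as non-specific, limit read from the data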;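 further: p53-null SaOS-2 cells with luciferase driven by a doxycycline-inducible promoter; compound on cells about two nights before reading with doxycycline added after day one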
The depositor's hits bear a star; ? = inconclusive; . = no result shown. Compounds with a hit are over-represented: about 4.1% of the library has one in this group of screens.

SMILES	Mdm2-MdmX inh	CHOP UPR activ	Apaf1 inhib	UBC13 polyUb	UPR XBP1 act	Mdm2-MdmX conf	Full FLuc ctr
CCC1CCCCN1CCCCOc1cccc(Cl)c1 (stereo unspecified)	21	-2	0	1	5	.	.
COc1ccc(S(=O)(=O)N2CCCC(C(=O)NCc3ccccc3)C2)cc1 (stereo unspecified)	12	-3	7	3	-1	.	.
Clc1cccc(Cl)c1CSc1nnc(-c2sccc2-n2cccc2)o1	13	1	14	6	4	.	.
Cc1ccc(OCCn2c(=S)[nH]c3ccccc32)c(C(C)C)c1	8	-3	23	-3	-4	.	.
CCCOc1ccc(CNC(=O)C2CCN(C(=O)N3CCOc4ccccc43)CC2)cc1	51*	1	-4	4	-2	0	.
CCN(CC)CCN(C(=O)Cn1nnc(-c2ccc(C)o2)n1)C(C(=O)NC(C)(C)C)c1cccs1 (stereo unspecified)	10	-2	5	2	-2	.	.
Cc1cccc(-c2cc(C(=O)Nc3sc(C)c(C)c3C(N)=O)c3ccccc3n2)c1	23	-1	9	-15	6	.	.
CS(=O)(=O)c1ccc(C(=O)NC2CCCCC2)cc1	55*	2	-4	-1	-3	18	.
N/C(=N\OC(=O)c1ccccc1Cl)c1ccc(Cl)cc1	-31	5	1	4	-2	.	.
CC(=O)n1cc(CO)c2ccccc21	16	-1	-12	14	-3	.	.
Cc1ccc2c(c1)-n1c(nc3ccccc3c1=O)C(Cc1ccccc1)NC2=O (stereo unspecified)	32	3	10	19	-2	.	.
O=[N+]([O-])c1ccc(O)c(/C=N/Nc2ncnc3c2cnn3-c2ccccc2)c1	91*	9	11	-67	6	91*	21
COc1ccc2nc(NC(=O)Nc3ccccc3)sc2c1	-87	2	1	10	-10	.	.
Cc1ccc2c(c1)[C@H]1[C@H](CO2)[C@H](c2ccccc2)[C@]2(C)C(=O)Nc3ccc(Cl)cc3C(=O)N12	35	0	18	?	-1	.	.
CN(C)CCCN(C(=O)CCc1ccccc1)c1nc2ccc(Br)cc2s1	58*	2	25	18	6	37	52*
CC(=O)Nc1cccc(-c2csc(N)n2)c1	6	2	4	-4	-2	.	.
O=C(Nc1ccc(SC(F)F)cc1)c1cccc2nc3ccccc3nc12	78*	14	-2	3	6	17	.
CC1=C(C(=O)Nc2ccccc2F)C(c2ccsc2)C2=C(CC(C)(C)CC2=O)N1 (stereo unspecified)	46	-2	3	4	-4	.	.
CCc1nnc(SCc2ccc([N+](=O)[O-])cc2)nc1CC	17	1	10	7	3	.	.
COc1ccc2c(c1)C(C)=CC(C)(C)N2S(=O)(=O)c1ccc(NC(C)=O)cc1	63*	-2	-3	-1	18	54*	89*
Cc1c(C(=O)Nc2nc(-c3ccccn3)cs2)oc2ccccc12	67*	3	5	-37	5	64*	47*
COc1cccc(NC(=O)Nc2nc(SC(C)(C)C)ns2)c1	93*	18	8	-2	6	72*	57*
Cc1ccc(Nc2nc(-c3ccc(F)cc3)cs2)nc1	-188	5	11	0	-3	.	.
COc1cc2nc(SCc3c(C)noc3C)n(CCC3=CCCCC3)c(=O)c2cc1OC	87*	2	34	-30	1	52*	50*
O=C(Nc1nnc(-c2ccccc2Cl)s1)c1ccccc1F	86*	5	-1	21	-1	-8	.
SMILES	Mdm2-MdmX inh	CHOP UPR activ	Apaf1 inhib	UBC13 polyUb	UPR XBP1 act	Mdm2-MdmX conf	Full FLuc ctr
Cc1cccc(NC(=O)Nc2ccc(C#N)cc2)n1	78*	7	-8	11	-2	67*	78*
Cc1ccc(N=c2c([N+](=O)[O-])nn(-c3ccc4c(c3)OCCO4)n2O)cc1F	80*	-3	-13	-14	-3	95*	24
COc1ccc(NC(=O)c2oc3ccc(S(=O)(=O)N4CCC5(CC4)OCCO5)cc3c2C)cc1	71*	3	-11	-3	-6	35	.
N#CC(c1ccccc1)c1ccc2c(C(F)(F)F)cc(C(F)(F)F)nc2n1 (stereo unspecified)	68*	1	2	-51	0	9	.
Cc1cc(C)cc(NC(=O)[C@H](Cc2c[nH]c3ccccc23)NC(=O)[C@@H]2Cc3ccccc3CN2)c1	60*	-1	17	13	24	15	.
CCC1=Nc2cc(C(=O)NCCCN3CCOCC3)ccc2Sc2ccccc21	21	0	1	4	-4	.	.
CC(=O)Nc1ccc(N(C(=O)c2ccco2)C(C(=O)NC2CCCCC2)c2ccccc2)cc1 (stereo unspecified)	16	3	4	14	2	.	.
CC(=O)c1ccc(Nc2cc(C)nc3ccc(C)cc23)cc1	51*	-1	4	-4	0	37	90*
Cc1cc(C)n2nc(SCC(=O)N3CCCC(C)C3)nc2n1 (stereo unspecified)	15	-1	11	-3	-2	.	.
O=C(N/N=C/c1ccc(Cl)cc1)c1cc2c(s1)-c1ccccc1CC2	65*	-1	6	11	-1	60*	47*
CC(C)c1nc2cc3ccccc3cc2[nH]1	-13	3	-10	7	2	.	.
COc1ccc2nc(N/C(N)=N/C(=S)Nc3c(C)cccc3C)nc(C)c2c1	57*	-1	7	5	1	41*	68*
CC(=O)N/C(=N/c1nc(C)cc(C)n1)Nc1cc(C)cc(C)c1	6	2	9	-3	3	.	.
Cn1nnnc1SC1CC(=O)N(c2ccccc2)C1=O (stereo unspecified)	5	1	-5	-4	0	.	.
CCN(CC(=O)Nc1ccccc1C(F)(F)F)C(=O)c1ccccc1Sc1ccccc1C#N	-10	1	15	6	-1	.	.
COc1ccc(C2CC(c3ccccc3C(F)(F)F)=NN2c2ccc(S(N)(=O)=O)cc2)cc1 (stereo unspecified)	67*	4	17	.	1	62*	70*
O=C(CSc1ccc2ccccc2c1)Nc1ccc(S(=O)(=O)Nc2nccs2)cc1	-16	0	4	-8	0	.	.
COc1ccc(NC(=O)NCCCCc2ccccc2)c(OC)c1	58*	-1	10	2	-4	23	.

Source: PubChem BioAssay (Sanford-Burnham Center for Chemical Genomics)
